Experimental data gathered from unrelated publications.
Lines come from different studies, so protocols differ.
Target: MAP kinase-activated protein kinase 2 (MAPKAPK2, Homo sapiens, UniProt P49137)

Nc1ncc2c(n1)-c1c([nH]c3ccc(C#CC4CC4)cc13)CCCC2 — remaining binding (binding, competition with immobilised ligand; 1 µM): 86%
CN(c1nccc(-c2cnn3ncccc23)n1)C1CC1 — remaining binding (binding; 1 µM): 83%
O=C(NCCCN1CCOCC1)c1ccc(Nc2nccc(-c3cc4ccccc4s3)n2)cc1 — remaining binding (binding, competition with immobilised ligand; 1 µM): 100%
C[C@@H](c1ccc(-n2cnc3c(N)ncnc32)cc1)N1CCc2nn(C)c(Cc3ccccc3)c2C1=O — remaining binding (binding, competition with immobilised ligand; 0.1 µM): 49%
Cn1nc(C(F)(F)F)cc1-c1cnc(N2CCc3cc(S(=O)(=O)Nc4c(F)cc(Cl)cc4F)cc(N4CCCC4=O)c32)nc1 — remaining binding (cell-free assay, competition with immobilised ligand; 1 µM): 73%
FC(F)(F)Oc1cccc(-c2cnc3ccc(-c4ccncc4)nn23)c1 — remaining binding (cell-free assay, competition with immobilised ligand; 5 µM): 100%
COc1cnc(Nc2cccc(S(N)(=O)=O)c2)nc1N1CCN(c2ccccc2)C(=O)C1 — remaining binding (binding, competition with immobilised ligand; 1 µM): 100%
NS(=O)(=O)c1cc(NC(=O)Cc2ccccc2)ccc1Oc1cccc(Cl)c1 — remaining binding (cell-free assay, competition with immobilised ligand; 1 µM): 100%
O=C(NCCCN1CCOCC1)c1ccc(Nc2ncc(Cl)c(-c3ccc(Cl)s3)n2)cc1 — remaining binding (binding, competition with immobilised ligand; 1 µM): 100%
O=C(NCC1CCOCC1)c1n[nH]cc1NC(=O)c1c(F)cccc1F — remaining binding (binding, competition with immobilised ligand; 1 µM): 66%
Cc1cnc(Nc2ccc(C(=O)N3CCC(N4CCCC4)CC3)cc2)nc1-c1cc2ccccc2s1 — remaining binding (binding, competition with immobilised ligand; 1 µM): 100%
N[C@@H]1CCN(c2nccc(-c3cnn4ncccc34)n2)C1 — remaining binding (binding; 1 µM): 100%
CC(C)(C)c1ccc(-c2nc(CBr)nn2-c2cccc(O)c2)cc1 — remaining binding (cell-free assay, competition with immobilised ligand; 10 µM): 100%
COCCOc1nc(-c2ccc(Cl)nc2)nc2c1CN(C(=O)c1ncn3ccccc13)CC2 — remaining binding (cell-free assay, competition with immobilised ligand; 0.1 µM): 73%
F[C@@H]1CCN(c2nccc(-c3cnn4ncccc34)n2)C1 — remaining binding (binding; 1 µM): 93%
CNCc1ccccc1-c1csc([C@@H](C)Nc2nc(C)nc3cc(OC)c(OC)cc23)c1 — remaining binding (cell-free assay, competition with immobilised ligand; 1 µM): 83%
C[C@@H]1CN(c2ccc3ncc(-c4ccc5[nH]nc(C6CC6)c5c4)n3n2)C[C@H](C)O1 — remaining binding (binding, competition with immobilised ligand; 50 nM): 62%
COc1ccc2c(O[C@@H]3C[C@H]4C(=O)N[C@]5(C(=O)O)CC5/C=C\CCCCC[C@H](NC(=O)OC5CCCC5)C(=O)N4C3)cc(-c3csc(NC(=O)C(C)C)n3)nc2c1C (some centres unmarked) — remaining binding (cell-free assay, competition with immobilised ligand; 1 µM): 60%
C[C@H]1CCN(c2nccc(-c3cnn4ncccc34)n2)C1 — remaining binding (binding; 1 µM): 100%
CN([C@@H]1CCc2c(CC(=O)O)c3ccccc3n2C1)S(=O)(=O)c1ccc(F)cc1 — remaining binding (cell-free assay, competition with immobilised ligand; 1 µM): 100%
COc1ncc2cc3ccccc3nc2c1C#N — remaining binding (cell-free assay, competition with immobilised ligand; 5 µM): 100%
Cc1c(C(=O)O)cc(-c2ccc(C3CCNCC3)cc2)c2ccc(-c3ccc(C(F)(F)F)cc3)cc12 — remaining binding (binding, competition with immobilised ligand; 1 µM): 88%
c1cnn2ncc(-c3ccnc(N4CCC45COC5)n3)c2c1 — remaining binding (binding; 1 µM): 100%
